# Screening results from PubChem BioAssay.
# Only some compounds are listed: those with a hit (about 4.7% of all), similar ones and a draw of the others.
# MrgX1 ag: human MrgX1 receptor agonism, primary screen; Q96LB2; MrgX1-HEK293 cells, Fluo-4 calcium fluorescence, agonist mode; active compounds read high; B-score at 10 µM; hit rate 0.44% among 310,000;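 active = calcium response B-score plate-corrected fluorescence ratio at least 3 library SD, with starting fluorescence B-score inside 5 SD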
# Target sequence (Q96LB2 whole entry, looked up): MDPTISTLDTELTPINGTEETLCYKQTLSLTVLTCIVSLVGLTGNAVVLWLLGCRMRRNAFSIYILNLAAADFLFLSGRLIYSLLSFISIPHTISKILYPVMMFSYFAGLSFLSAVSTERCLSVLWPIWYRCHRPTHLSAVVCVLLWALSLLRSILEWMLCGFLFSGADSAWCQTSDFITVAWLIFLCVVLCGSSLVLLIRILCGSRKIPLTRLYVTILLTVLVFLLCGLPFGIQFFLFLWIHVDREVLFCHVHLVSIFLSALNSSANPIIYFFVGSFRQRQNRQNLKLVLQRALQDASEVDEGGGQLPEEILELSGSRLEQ
#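 System: HEK293 cells stably expressing human MrgX1 receptor; Dosing: test compound in the initial addition of three; Schedule: overnight plating, then 30 min 37 °C plus 30 min room-temperature dye loading; Detection: kinetic calcium dye fluorescence, Fluo-4 NW; Controls: per-plate positive and negative controls for Z′ factor.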
# MrgX1 allo act: allosterically activates human MrgX1 receptor signaling | MrgX1-HEK293, Fluo-4 calcium flux, FDSS; active compounds read high | AID 588675 | B-score at 10 µM | hit rate 0.63% among 310,000 | Q96LB2;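 active = plate-corrected calcium response at least 3 library SD above typical, normal starting fluorescence, not activating the receptor alone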;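 note: compound read alongside a low EC10 to EC30 dose of BAM8-22 agonist; peak minus trough fluorescence over baseline measured at the second addition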
# KCC2 mod: modulators of human KCC2 chloride dependent transport. hit rate 2.2% among 190,000. KCC2 cells, thallium flux FluoZin-2 fluorescence. B-score of Tl+ flux slope (higher = more flux/activation; lower = inhibition) at 10 µM. AID 1456. Q9H2X9;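 active = thallium flux slope and its plate-corrected score both differing from the plate sample mean at a set confidence after two filtering rounds, in either direction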;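 note: slope of fluorescence scaled to starting intensity during 10 to 20 s after thallium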
# MrgX1 antag: antagonists of human MrgX1 receptor. Q96LB2. MRGX1-HEK293 calcium flux, Fluo-4, BAM8-22 antagonism; active compounds read low. B-score at 10 µM. hit rate 1.3% among 310,000. AID 588676;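 active = calcium-response B-score plate-corrected more than 3 library SD below zero, starting fluorescence within 5 deviations, no agonist response on first addition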;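 note: peak minus trough fluorescence over baseline after final BAM8-22 challenge near maximal dose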
# RGS4 pot: RGS4 potentiation or activation; HEK293 M3R/inducible RGS4, carbachol calcium flux Fluo4; active compounds read low; B-score at 10 µM; hit rate 0.92% among 310,000; AID 463111;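 active = B-score of the integrated calcium signal more than 4 SD below the library mean, with starting fluorescence not abnormally high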;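 note: negative B-score means reduced calcium response which marks RGS4 activation or potentiation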
#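 Assay system: HEK293 FlpIn-TREx cells, stable M3R, doxycycline-inducible RGS4 / Probe or stimulus: carbachol, ECmax concentration / Times: overnight RGS4 induction, 30 min dye load 37 °C, 20 min compound RT / Signal: kinetic calcium fluorescence imaging with Fluo4-AM dye, 2 µM / Measure: Agonist-evoked peak-minus-minimum fluorescence over baseline, integrated ratio, B score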
# RGS4 block: human RGS4 inhibition; P49798; B-score at 10 µM; hit rate 0.45% among 310,000; HEK293 M3R/RGS4 inducible, Fluo-4 calcium flux; active compounds read high; triggered by carbachol at its EC20;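 active = B-score, a plate-corrected calcium signal, over three deviations above library mean, with baseline fluorescence within five deviations of library mean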;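 note: RGS4 expression induced by doxycycline in cells with stable M3 receptor; B-score is computed from the integrated fluorescence ratio over baseline after carbachol; higher B-score means a larger calcium signal and so more RGS4 inhibition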
# Target sequence (P49798 whole entry, looked up): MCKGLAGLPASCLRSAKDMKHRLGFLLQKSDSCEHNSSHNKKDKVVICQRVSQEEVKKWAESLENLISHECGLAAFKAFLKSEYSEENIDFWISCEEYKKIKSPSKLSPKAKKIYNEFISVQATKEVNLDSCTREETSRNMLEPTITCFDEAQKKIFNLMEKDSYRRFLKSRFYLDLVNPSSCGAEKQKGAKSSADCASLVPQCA
# KCC2 sec1: KCC2 (human) modulation, secondary assay; shares compounds with KCC2 mod; HEK293-KCC2, thallium flux, FluoZin2 fluorescence; active compounds read high; hit rate 15% among 3,700; normalised thallium flux (F/F0 slope) at 10 µM;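 active = thallium flux slope above the same plate's solvent-only control mean plus 3 SD; inconclusive = the two replicate wells disagree; inactive = no significant difference from solvent-only control wells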
# KCC2 bumet counter: thallium flux despite bumetanide block in KCC2 cells, secondary assay 3. normalized thallium flux at 10 µM. hit rate 49% among 3,700. shares compounds with KCC2 mod. HEK293-KCC2 + bumetanide/ouabain, thallium flux FluoZin2; active compounds read high. AID 1714;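 active = thallium entry rate above the same plate's blocked-transporter control wells by more than 3 SD; inconclusive = the two repeat wells disagree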;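 note: raw slope of fluorescence over initial fluorescence between 10 and 20 s after thallium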
# KCC2 sec2: confirmation of human KCC2 transport modulators. shares compounds with KCC2 mod. HEK293-KCC2, thallium flux FluoZin2 fluorescence; actives lie on both sides; F/F0 rise rate, 10–20 s post-thallium. normalized thallium flux at 10 µM. hit rate 23% among 3,700;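 active = thallium flux slope more than 3 SD above or below the plate's solvent-only control mean, mostly below; inconclusive = the two repeat wells disagreed; inactive = no significant shift from solvent-only controls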;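 note: raw slope with 0.1% DMSO as baseline and bumetanide as block control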
# HEK counter1: acts in parental HEK cells, KCC2 counter-screen; AID 1716; thallium flux rate (normalised fluorescence) at 10 µM; HEK293 parental cells, thallium flux FluoZin2, ouabain; baseline-ratio fluorescence slope, 10–20 s after thallium; shares compounds with KCC2 mod; hit rate 46% among 3,700;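 active = thallium flux rate significantly above the same plate's solvent-only control wells, beyond their mean plus 3 SD; inconclusive = the two replicate wells gave conflicting results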
# KCC2 retest ouab: confirmation of human KCC2 modulators with ouabain; shares compounds with KCC2 mod; hit rate 48% among 3,700; HEK293-KCC2, thallium flux FluoZin2 fluorescence; bidirectional: low = inhibitor, high = activator; raw Tl+ flux slope (below DMSO = inhibition, above = activation) at 10 µM;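 active = thallium flux slope beyond 3 SD from same-plate DMSO control mean in most replicates, usually higher, sometimes lower; inconclusive = repeat tests gave conflicting results; inactive = no significant difference from controls in most replicates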;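 note: slope of initial-normalized fluorescence between seconds 10 and 20 after thallium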
# HEK counter2: counter-screen for KCC2 modulators: effect in parental HEK293 cells. shares compounds with KCC2 mod. thallium flux FluoZin-2 fluorescence slope. thallium flux slope at 10 µM. hit rate 33% among 3,700;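 active = thallium flux slope above the same plate's solvent-control mean plus 3 SD in both duplicate wells; inconclusive = duplicate wells that disagreed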;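 note: run without ouabain in cells lacking the KCC2 cotransporter; slope of fluorescence scaled to its starting value between 10 and 20 s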
# RGS4 block valid: validation of RGS4 inhibitors | shares compounds with RGS4 block | HEK293 M3R/RGS4, carbachol calcium Fluo-4 fluorescence; carbachol added at its EC20; 0 = buffer wells, 100 = carbachol control | calcium response, % at 10 µM | hit rate 65% among 1,700 | AID 492999;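 active = duplicate-averaged calcium response above the buffer-only control mean plus 5 SD of those controls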;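 note: integrated fluorescence ratio F max minus min over baseline F0; higher response in RGS4-induced cells means RGS4 inhibition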
# M3R Ca ctr: non-induced cell nonspecific activity of RGS4 inhibitors; shares compounds with RGS4 block; HEK293 M3R non-induced, carbachol calcium Fluo-4; submaximal (EC20) carbachol stimulus; buffer wells 0%, carbachol control wells 100%; activity (percent), % at 10 µM; hit rate 20% among 1,900; AID 493000; call rule not given here;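 note: RGS4 induction absent so cells express M3R without RGS4; higher means more calcium signal and flags a non-specific hit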
# M3R basal Ca ctr: signal in non-induced cells without carbachol, RGS4 inhibitor counter-screen; AID 493001; calcium response (agonist-mode artifact), % at 10 µM; HEK293 M3R/RGS4 non-induced, Fluo-4 calcium, no carbachol; normalised: buffer wells 0%, carbachol wells 100%; hit rate 22% among 1,900; shares compounds with RGS4 block;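 active = duplicate-averaged calcium rise in uninduced cells above buffer wells' mean plus 5 SD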
# Starred values were filed as active, the others as inactive; i = inactive; ? = inconclusive; / = no result given.
SMILES,MrgX1 ag,MrgX1 allo act,KCC2 mod,MrgX1 antag,RGS4 pot,RGS4 block,KCC2 sec1,KCC2 bumet counter,KCC2 sec2,HEK counter1,KCC2 retest ouab,HEK counter2,RGS4 block valid,M3R Ca ctr,M3R basal Ca ctr
O=[N+]([O-])c1cc(Cl)c(O)c2ncccc12,/,/,4.5*,/,i,6.7*,0.013*,0.016*,0.032,0.011*,?,?,12%*,i,i
CC(OC(=O)c1ccc(NS(=O)(=O)c2ccc3[nH]c(=O)[nH]c3c2)cc1)C(=O)Nc1ccc(Cl)cc1 (configuration not stated),i,i,-0.38,i,i,i,/,/,/,/,/,/,i,i,i
CC1CCN(c2c(NCC3CCC(C(=O)NCCc4ccccc4)CC3)c(=O)c2=O)CC1 (configuration not stated),i,i,-4.7*,i,i,i,0.0054,0.0053,?,0.0072,0.018,0.011,/,i,i
Cc1cccc(NC(=O)COc2coc(CN3CCN(c4ccccc4)CC3)cc2=O)c1,i,i,/,i,i,i,/,/,/,/,/,/,/,/,/
CCc1cccc(CC)c1NC(=S)NCCc1c(C)[nH]c2ccccc12,i,i,-3.8*,i,i,6.2*,0.0085,?,0.033,?,0.021,0.01,22%*,i,i
CC(C)NCC(O)c1cc(O)cc(O)c1 (configuration not stated),i,i,-2.8*,i,i,4.8*,0.0069,0.0059*,0.029,?,0.018,0.012,22%*,52%*,i
CC1Cc2ccccc2N1Cc1nc2scc(-c3cccs3)c2c(=O)[nH]1 (configuration not stated),i,i,3.9*,i,i,9.3*,0.0079,0.0094*,0.029,0.0072,0.021,0.0093,i,i,i
N#CC1=C2N=C(N)c3ccccc3N2C2=C(C(=O)CCC2)C1c1ccc(F)cc1 (configuration not stated),i,i,-1.1,i,i,i,/,/,/,/,/,/,/,i,i
O=c1cc(-c2ccccc2Cl)oc2c([N+](=O)[O-])c(O)cc(O)c12,i,i,-6.9*,i,i,10*,0.0062,?,0.018*,0.0057*,0.011*,?,32%*,52%*,i
